According to the array DNA melting data of Ke et al. (doi:10.1101/2024.01.08.574731):

Experiments:
[1] = melting temperature; fluorescence melt of hairpins on a sequencing array, two-state fit, raised by 9.35 °C to match UV melts; conditions: sodium 0.088 M
Procedure, shortened: (§1)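 Hairpins were imaged by Cy3 fluorescence on a sequenced MiSeq flow cell with annealed Cy3 and quencher oligos, in 50 mM Na-HEPES pH 8.0, 25 mM NaCl, in 2.5 °C steps up to 60 °C. Bootstrapped two-state fits of normalised signals gave melting temperature and folding enthalpy. Four replicates were combined by inverse variance, and fitted temperatures were raised by 9.35 °C to match UV melts.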

[2] = folding enthalpy; higher = less favourable; fluorescence melt of hairpins on a sequencing array, two-state fit; conditions: sodium 0.088 M
Procedure, shortened: as §1

Sequence	Tm [1] [°C]	folding enthalpy [2] [kcal/mol]
GATCTTACATAAGATC ((((((....))))))	43.1	-35.9
GATCTTACCTAAGATC ((((((....))))))	45	-40.2
GATCTTACGAAGATC ((((((...))))))	42.9	-34.6
GATCTTACGCAAGATC ((((((....))))))	42.9	-31.1
GATCTTACTCAAGATC ((((((....))))))	42.3	-33.5
GATCTTACTTAAGATC ((((((....))))))	44.1	-35.6
GATCTTAGTTAAGATC ((((((....))))))	44.1	-34.9
GATCTTATACAAGATC ((((((....))))))	42.6	-33.8
GATCTTATCAAAGATC ((((((....))))))	44.2	-33.1
GATCTTATCTAAGATC ((((((....))))))	45.2	-41.9
GATCTTATGAAGATC ((((((...))))))	42.4	-28.1
GATCTTCAAGAAGATC ((((((....))))))	46	-33.5
GATCTTCACAAGATC ((((((...))))))	45.8	-28.7
GATCTTCCACAAGATC ((((((....))))))	41.5	-35.2
GATCTTCCATAAGATC ((((((....))))))	43.4	-33.9
GATCTTCGAAAGATC ((((((...))))))	39.9	-21.4
GATCTTCGGAAGATC ((((((...))))))	41.9	-33.3
GATCTTCTCAAGATC ((((((...))))))	46.7	-33.3
GATCTTCTCTAAGATC ((((((....))))))	42.8	-35
GATCTTGAGGAAGATC ((((((....))))))	36.8	-24.9
GATCTTGAGTAAGATC ((((((....))))))	40.4	-25.4
GATCTTGATTAAGATC ((((((....))))))	41.8	-26.6
GATCTTGCACAAGATC ((((((....))))))	50.8	-33.4
GATCTTGCCAAAGATC ((((((....))))))	55	-39

Sequence	Tm [1] [°C]	folding enthalpy [2] [kcal/mol]
GATCTTGCCTAAGATC ((((((....))))))	48.2	-39.2
GATCTTGCGGAAGATC ((((((....))))))	42.7	-36
GATCTTGCTTAAGATC ((((((....))))))	44	-38
GATCTTGGAGAAGATC ((((((....))))))	43.9	-29.8
GATCTTGGCGAAGATC ((((((....))))))	47	-30.8
GATCTTGGGAAGATC ((((((...))))))	39.7	-22.8
GATCTTGGGCAAGATC ((((((....))))))	46.7	-37.4
GATCTTGGTAAAGATC ((((((....))))))	53.5	-41.3
GATCTTGTGCAAGATC ((((((....))))))	46.4	-47
GATCTTGTTAAAGATC ((((((....))))))	53.7	-37.3
GATCTTGTTAAGATC ((((((...))))))	45.8	-30.1
GATCTTTAAGAAGATC ((((((....))))))	41.5	-34.9
GATCTTTATGAAGATC ((((((....))))))	44.9	-36.5
GATCTTTCAGAAGATC ((((((....))))))	44.3	-34.1
GATCTTTCGAAAGATC ((((((....))))))	49.3	-40.8
GATCTTTGGAAAGATC ((((((....))))))	42.7	-31.5
GATCTTTGTCAAGATC ((((((....))))))	39.9	-33
GATCTTTTGGAAGATC ((((((....))))))	44.3	-34.1
GATGAACCGAAAGGTATC (((..(((....))))))	28.8	-12.9
GATGAAGGAAACTTCATC (((((((....)))))))	53.5	-40.9
GATGAAGGAAACTTCGTC ((.((((....)))).))	42.4	-27
GATGACGAAAGTCCATC ((((((....))).)))	41.5	-17.2
GATGACGAAAGTCGCATC ((((((....)))..)))	30.8	-11.1
GATGAGACGAAAGTCATC (((..(((....))))))	35.9	-13.4

Sequence	Tm [1] [°C]	folding enthalpy [2] [kcal/mol]
GATGAGCGAAAGCTAATC (((.(((....))).)))	46.6	-24.9
GATGAGGGAAACCCCATC ((((.((....)).))))	41.2	-31.4
GATGAGGGAAACTTCATC (((((.(....).)))))	37.1	-25
GATGATGGAAACATCACC (.(((((....))))).)	37.3	-16.3
GATGCACCGAAAGGTATC (((..(((....))))))	29	-9.42
GATGCAGGAAACCGCATC (((((.(....).)))))	49.9	-33.5
GATGCAGGAAACTGCACC (.(((((....))))).)	40.5	-12.7
GATGCCCGAAAGGGAATC (((.(((....))).)))	53.9	-37.9
GATGCCCGAAAGGGATC (((.(((....))))))	45	-17.4
GATGCCGAAAGGCGAATC ((((((....)))..)))	36.9	-9.65
GATGCCGAAAGGCGTATC ((((((....)))..)))	36.4	-11.5
GATGCCGGAAACGACATC ((((.((....)).))))	48.2	-38.3
GATGCCGGAAACGGTATC (((.(((....))).)))	53.9	-42.9
GATGCGACGAAAGTCATC (((..(((....))))))	27.8	-13
GATGCGCGAAAGCGATC (((.(((....))))))	41.3	-12
GATGCGGGAAACCGTATC (((.(((....))).)))	50.3	-34.4
GATGCTGGAAACGGCATC (((((.(....).)))))	54.3	-44.1
GATGGACGAAAGTCAATC (((.(((....))).)))	48.1	-26.3
GATGGAGGAAACTCCGTC ((.((((....)))).))	48.9	-31.9
GATGGAGGAAACTTCATC ((((.((....)).))))	39.6	-37.5
GATGGCGAAAGCCAATC ((((((....))).)))	50.7	-14.1
GATGGCGAAAGCCGAATC ((((((....)))..)))	34.4	-8.36
GATGGCGAAAGCCTAATC ((((((....)))..)))	32	-9.84
GATGGCGGAAACGCTATC (((.(((....))).)))	52	-27.2

Sequence	Tm [1] [°C]	folding enthalpy [2] [kcal/mol]
GATGGGGCGAAAGCCATC (((..(((....))))))	38.1	-12
GATGGGGGAAACCTCGTC ((.(.((....)).).))	33.2	-20
GATGGTGCGAAAGCAATC (((..(((....))))))	28.7	-8.86
GATGGTGGAAACACCGTC ((.((((....)))).))	53.6	-23.7
GATGGTGGAAACACTATC (((.(((....))).)))	43.1	-31
GATGGTGGAAACGCTATC (((.(.(....).).)))	31.3	-16.2
GATGGTGGAAACGTCATC ((((..(....)..))))	33.3	-19.6
GATGTCCGAAAGGAAATC (((.(((....))).)))	43.6	-24
GATGTCGGAAACAACATC (((((.(....).)))))	35.7	-28.9
GATGTCGGAAACGGTATC (((..((....))..)))	31.6	-21.2
GATGTGACGAAAGTCATC (((..(((....))))))	34.2	-12
GATGTGCGAAAGCAATC (((.(((....))))))	38.2	-11.3
GATGTGGGAAACTACATC (((((.(....).)))))	44.9	-36.5
GATGTTGGAAACAACATC (((((((....)))))))	58.4	-44.6
GATGTTGGAAACAGTATC (((..((....))..)))	27	-10.2
GATTAAGAAATTAATC ((((((....))))))	30.4	-14.9
GATTAAGCGAAAGCTATC (((..(((....))))))	29.5	-9.58
GATTAAGGAAACTTGATC (((.(((....))).)))	30.3	-26.6
GATTACCGAAAGGTGATC (((.(((....))).)))	51.8	-37.5
GATTACGAAAGTAATC ((((((....))))))	56.4	-40
GATTACGAAAGTATGATC ((((((....)))..)))	14.5	-6.67
